Screening data (PubChem BioAssay)
MrgX1 agonist: human MrgX1 receptor agonism, primary screen | Q96LB2 | MrgX1-HEK293 cells, Fluo-4 calcium fluorescence, agonist mode; active compounds read high | B-score at 10 µM | 310,000 tested, 0.44% active | AID 588627;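 active = calcium response B-score plate-corrected fluorescence ratio at least 3 library SD, with starting fluorescence B-score inside 5 SD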
Target sequence (Q96LB2 whole entry, looked up): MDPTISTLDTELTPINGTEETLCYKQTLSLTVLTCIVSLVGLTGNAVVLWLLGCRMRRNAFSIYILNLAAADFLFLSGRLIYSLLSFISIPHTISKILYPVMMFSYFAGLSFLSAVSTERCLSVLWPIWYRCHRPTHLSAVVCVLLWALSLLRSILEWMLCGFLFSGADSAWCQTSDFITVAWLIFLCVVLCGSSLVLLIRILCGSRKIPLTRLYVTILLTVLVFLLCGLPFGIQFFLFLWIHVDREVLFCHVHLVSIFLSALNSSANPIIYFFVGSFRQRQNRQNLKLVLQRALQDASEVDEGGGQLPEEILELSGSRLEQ
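Test system: HEK293 cells stably expressing human MrgX1 receptor; Input: fifteen thousand cells per well; Dosing: compound delivered in addition one of three; Schedule: overnight seeding, then 1 h dark dye loading; Technique: Fluo-4 NW calcium fluorescence; Measure: B-scored fluorescence response ratio; Controls: positive and negative controls per plate.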
MrgX1 PAM: allosterically activates human MrgX1 receptor signaling; Q96LB2; MrgX1-HEK293, Fluo-4 calcium flux, FDSS; active compounds read high; B-score at 10 µM; 310,000 tested, 0.63% active; AID 588675;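 active = plate-corrected calcium response at least 3 library SD above typical, normal starting fluorescence, not activating the receptor alone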;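 also: compound read alongside a low EC10 to EC30 dose of BAM8-22 agonist; peak minus trough fluorescence over baseline measured at the second addition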
MrgX1 antagonist: human MrgX1 receptor antagonism, primary screen. Q96LB2. 310,000 tested, 1.3% active. MRGX1-HEK293 calcium flux, Fluo-4, BAM8-22 antagonism; active compounds read low. B-score at 10 µM. AID 588676;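 active = calcium-response B-score plate-corrected more than 3 library SD below zero, starting fluorescence within 5 deviations, no agonist response on first addition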;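 also: peak minus trough fluorescence over baseline after final BAM8-22 challenge near maximal dose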
RGS4 pot: potentiators or activators of RGS4; B-score at 10 µM; 310,000 tested, 0.92% active; HEK293 M3R/inducible RGS4, carbachol calcium flux Fluo4; active compounds read low;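 active = B-score of the integrated calcium signal more than 4 SD below the library mean, with starting fluorescence not abnormally high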;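 also: negative B-score means reduced calcium response which marks RGS4 activation or potentiation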
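test system = HEK293 cells with stable M3R and inducible RGS4 | schedule = recording 10 s baseline at 1 Hz, 100 s post-agonist | technique = Fluo4-AM (2 µM) calcium-flux fluorescence, kinetic read | measure = Agonist-evoked peak-minus-minimum fluorescence over baseline, integrated ratio, B score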
RGS4 inh: human RGS4 inhibition | P49798 | HEK293 M3R/RGS4 inducible, Fluo-4 calcium flux; active compounds read high; triggered by carbachol at its EC20 | B-score at 10 µM | 310,000 tested, 0.45% active | AID 463165;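 active = B-score, a plate-corrected calcium signal, over three deviations above library mean, with baseline fluorescence within five deviations of library mean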;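 also: RGS4 expression induced by doxycycline in cells with stable M3 receptor; B-score is computed from the integrated fluorescence ratio over baseline after carbachol; higher B-score means a larger calcium signal and so more RGS4 inhibition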
Target sequence (P49798 whole entry, looked up): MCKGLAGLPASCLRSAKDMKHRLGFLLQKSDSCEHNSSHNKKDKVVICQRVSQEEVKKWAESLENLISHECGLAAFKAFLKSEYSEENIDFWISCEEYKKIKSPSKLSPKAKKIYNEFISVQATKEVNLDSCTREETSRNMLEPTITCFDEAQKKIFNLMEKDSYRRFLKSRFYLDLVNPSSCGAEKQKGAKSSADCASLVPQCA
MrgX1 allo conf: confirmation of human MrgX1 receptor positive allosteric modulators. activation (ratio percentage), % at 10 µM. shares compounds with MrgX1 PAM. 1,200 tested, 13% active. MrgX1-HEK293, Fluo-4 calcium fluorescence, FDSS;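 active = ratio at least 3 SD above the weak peptide control, stable starting fluorescence, no direct agonism earlier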;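 also: compound followed by low BAM8-22 agonist challenge near EC20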
HEK293 Ca flux: activity in parental HEK293 cells lacking MrgX1 | AID 624111 | fluorescence ratio F(max-min)/F0 at 10 µM | Fluo-4 calcium fluorescence, FDSS | shares compounds with MrgX1 antagonist | 4,000 tested, 2% active;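 active = duplicate-averaged calcium fluorescence ratio at least three times the standard deviation of buffer wells, a nonspecific response in parental cells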
HEK293 Ca counter: activity in parental HEK293 cells without MrgX1; shares compounds with MrgX1 antagonist; parental HEK293 calcium flux, Fluo-4 fluorescence ratio; active compounds read high; fluorescence ratio F(max-min)/F0 at 10 µM; 4,000 tested, 0.4% active; AID 624114;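 active = calcium fluorescence ratio, averaged over duplicates, at least 3 SD of the buffer-well ratio, meaning a nonspecific response in receptor-free cells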;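 also: untransfected parental HEK293 lacking MrgX1 used as counterscreen for MrgX1 allosteric activators; fluorescence change taken during the second addition on a kinetic imager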
HEK293 Ca cntr2: MrgX1 activator counter-screen hit in parental HEK293 cells | fluorescence ratio F(max-min)/F0 at 10 µM | shares compounds with MrgX1 antagonist | AID 624115 | Fluo-4 calcium fluorescence (FDSS); active compounds read high | 4,000 tested, 8.7% active;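 active = calcium fluorescence ratio at least three times the spread of buffer wells, meaning a non-specific response in parental cells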
The depositor's hits bear a star; i = inactive; / = not tested or not shown. Rows were chosen to be rich in hits. Some 3.5% of all compounds tested hit in one or more screens of this group.

SMILES	MrgX1 agonist	MrgX1 PAM	MrgX1 antagonist	RGS4 pot	RGS4 inh	MrgX1 allo conf	HEK293 Ca flux	HEK293 Ca counter	HEK293 Ca cntr2
COc1cc(C)c(NC(c2ccccc2)c2ccccc2)cc1OC	i	8.7*	i	i	i	i	i	i	i
CC1CCCC(C)N1C(=O)CSc1nnc(NC(=O)c2cccs2)s1 (configuration not stated)	i	14*	i	i	i	i	i	i	i
O=C(c1ccc(C23CC4CC(CC(C4)C2)C3)o1)N1CCOCC1	i	11*	i	i	i	i	i	i	i
CN(C)CCCN(C(=O)c1ccco1)c1nc2ccc(Br)cc2s1	i	6.5*	i	i	i	i	i	i	i
COc1ccc(OC)c(S(=O)(=O)N2CCC(C(=O)N3CCCC3)CC2)c1	i	i	i	i	i	/	/	/	/
Cc1ccc(-n2nc3c(c2NC(=O)CC(C)C)CS(=O)(=O)C3)c(C)c1	i	i	i	i	i	/	/	/	/
Cc1ccc(OCc2n[nH]c(=S)n2-c2ccccc2)cc1C	i	8.7*	i	i	i	i	i	i	i
COc1ccc(S(=O)(=O)N2CCC(C(=O)NCC3CC3)CC2)cc1	i	13*	i	i	i	i	i	i	i
S=C1NCCNC(=S)NCCOCCOCCN1	i	i	i	i	i	/	/	/	/
CCC(=O)OCCNc1cc(Sc2nc3ccccc3s2)c2nonc2c1[N+](=O)[O-]	i	i	i	i	i	/	/	/	/
Cc1ccc(-c2csc(N=C(N)N)n2)cc1	i	7*	i	i	i	i	i	i	i
CCN1CCc2c(OCc3ccccc3)cccc2C1=O	i	11*	i	i	i	i	i	i	i
COc1cccc(CNc2cnc3ccccc3c2)c1O	i	7.1*	i	i	i	i	i	i	i
Cc1ccc(Cc2nnc(SCC(=O)Nc3ccccc3Cl)[nH]c2=O)cc1	i	i	i	i	i	/	/	/	/
Cn1c(=NC(=O)C2CC2)sc2cccc(F)c21	i	11*	i	i	i	i	i	i	i
O=C1CC(SC2=NCCS2)C(=O)N1c1cccc(Cl)c1Cl (configuration not stated)	i	i	i	i	i	/	/	/	/
CN1CCc2c(OCC(=O)N3CCC(Cc4ccccc4)CC3)cccc2C1=O	i	9.8*	i	i	i	i	i	i	i
CC(C)(C)C(=O)/C=c1\[nH]c(=O)/c(=C\c2ccc(F)cc2)s1	i	i	i	i	i	/	/	/	/
CC(=O)NC(Cc1ccc(F)cc1)C(=O)NC1CCN(C(=O)Nc2ccc(F)cc2)CC1 (configuration not stated)	i	59*	i	i	i	i	i	i	i
O=C(Nc1nc2c(s1)CCCC2=O)c1cnccn1	i	i	i	i	i	/	/	/	/
COc1cccc(CNc2cccc(C(F)(F)F)c2)c1O	i	36*	i	i	i	10%*	i	i	i
CON(C)c1nc(C2CCCCC2)c2cc(C)ccc2n1	i	i	i	i	i	/	/	/	/
Cc1ccc(-n2c(CCc3ccccc3)n[nH]c2=S)cc1C	i	6.5*	i	i	i	i	i	i	i
N#C/C(=C/c1ccc(N2CCCCC2)cc1)c1cccc(F)c1	i	i	i	i	i	/	/	/	/
COC(=O)c1cc(Sc2c(Cl)cccc2Cl)ccn1	i	46*	i	i	i	20%*	i	i	i
SMILES	MrgX1 agonist	MrgX1 PAM	MrgX1 antagonist	RGS4 pot	RGS4 inh	MrgX1 allo conf	HEK293 Ca flux	HEK293 Ca counter	HEK293 Ca cntr2
Cc1ccnc(N/C=C(/NC(=O)c2ccccc2)C(=O)N/N=C\c2ccc(Cl)cc2)n1	i	i	i	i	i	/	/	/	/
CCC1CCCCN1C(=O)c1ccc2c(c1)C(=O)N(c1ccc(C)cc1)C2=O (configuration not stated)	i	i	i	i	i	/	/	/	/
CCN1/C(=C/c2ccc3ccccc3[n+]2CCCS(=O)(=O)[O-])C=Cc2cc(C)ccc21	i	i	i	i	i	/	/	/	/
Cc1nn(C)c(C)c1CN(Cc1nc(-c2cc(F)ccc2F)oc1C)C1CC1	i	i	i	i	i	/	/	/	/
CC(=O)Nc1nc(C)c(-c2nc3ccc([N+](=O)[O-])cc3[nH]2)s1	i	i	i	i	i	/	/	/	/
COC(=O)c1ccccc1NC(=O)CN(CCc1ccccc1)S(C)(=O)=O	i	9.5*	i	i	i	i	i	i	i
O=C(COc1ccccc1)N1CCc2ccccc21	i	i	i	i	i	/	/	/	/
CC12COC3(C(=O)Nc4ccccc4)CC1CCC32C (configuration not stated)	i	9.7*	i	i	i	i	i	i	i
O=C(O)c1ccc(NCCc2ccc(Cl)cc2)c([N+](=O)[O-])c1	i	i	i	i	i	/	/	/	/
CN(C)S(=O)(=O)c1ccc(C(=O)OCC(=O)NCc2ccccc2)cc1	i	8.4*	i	i	i	i	i	i	i
COC1(c2cc(-c3ccccc3)nc(N)n2)CCCCC1	i	31*	i	i	i	28%*	i	i	i
Cc1cc2oc(=O)cc(CN3CCOCC3)c2c(C)c1Cl	i	i	i	i	i	/	/	/	/
O=C(c1ccc(Cl)cc1)C1CCCN(Cc2cccn2-c2cccnc2)C1 (configuration not stated)	i	7.5*	i	i	i	i	i	i	i
CC(NC(=O)Nc1ccc(Br)cc1)C(C)(C)C (configuration not stated)	i	7.8*	i	i	i	i	i	i	i
COc1ccc(C(=O)CCN2CCN(c3ccccc3F)CC2)cc1	i	20*	i	i	i	i	i	i	i
COc1ccccc1NC(=O)c1cc(Cl)ccc1NC(=O)c1ccco1	i	i	i	i	i	/	/	/	/
